Measurements collected from several papers.
LRRK2 G2019S: Leucine-rich repeat serine/threonine-protein kinase 2 (LRRK2, Homo sapiens, UniProt Q5S007, G2019S)
LRRK2: Leucine-rich repeat serine/threonine-protein kinase 2 (LRRK2, Homo sapiens, UniProt Q5S007)

| SMILES | target | test | conditions | measurement | result |
| --- | --- | --- | --- | --- | --- |
| C[C@]1(O)CCCN(c2nc(Nc3ccc(S(=O)(=O)N[C@H]4CC[C@H](CN5CCN(c6ccc(C7CCC(=O)NC7=O)cc6F)CC5)CC4)cc3F)ncc2C(F)(F)F)C1 (stereo partly drawn) | LRRK2 G2019S | binding, competition with immobilised ligand | 1 µM | remaining binding | 39% |
| C=CC(=O)N1CCC[C@@H](n2nc(-c3ccc(Oc4ccccc4)cc3)c3c(N)ncnc32)C1 | LRRK2 G2019S | enzyme activity, inhibitor | 1 µM | inhibition | 23% |
| C1=C/COCc2cc(ccc2OCCN2CCCC2)Nc2nccc(n2)-c2cccc(c2)COC/1 | LRRK2 | binding | 0.1 µM | remaining binding | 100% |
| CN1CCN(C(=O)c2ccc(NC(=O)Nc3ccc(N(C)c4ccnc(Nc5ccc(CS(C)(=O)=O)cc5)n4)cc3)cc2)CC1 | LRRK2 G2019S | binding | 1 µM | remaining binding | 71% |
| C[C@]1(O)CCCN(c2nc(Nc3ccc(S(=O)(=O)N[C@H]4CC[C@H](CN5CCN(c6ccc(C7CCC(=O)NC7=O)cc6F)CC5)CC4)cc3Cl)ncc2C(F)(F)F)C1 (stereo partly drawn) | LRRK2 | binding, competition with immobilised ligand | 1 µM | remaining binding | 21% |
| CCCCC(=O)Nc1ccc(-c2ccc3ncn(CCC)c(=O)c3c2)cn1 | LRRK2 | binding, competition with immobilised ligand | 0.5 µM | remaining binding | 100% |
| Cc1ccc(NC(=O)c2ccnc(C(F)(F)F)c2)cc1-c1cc(OCCO)nc(N2CCOCC2)c1 | LRRK2 | binding | 1 µM | remaining binding | 100% |
| CNS(=O)(=O)c1ccc(Nc2ncc(C(F)(F)F)c(N3CCC[C@](C)(O)C3)n2)c(C)c1 | LRRK2 | binding, competition with immobilised ligand | 1 µM | remaining binding | 12% |
| COc1ccc2[nH]c3c4[nH]c5ccc(OC)cc5c4c4c(c3c2c1)C(=O)NC4=O | LRRK2 | binding | 1 µM | remaining binding | 2.8% |
| CC#CC(=O)N1CCC[C@H]1c1nc(-c2ccc(C(=O)Nc3ccccn3)cc2)c2c(N)nccn12 | LRRK2 G2019S | enzyme activity, inhibitor | 1 µM | inhibition | 0% |
| Cc1cc(S(=O)(=O)N[C@H]2CC[C@H](CN3CCN(c4ccc(C5CCC(=O)NC5=O)cc4F)CC3)CC2)ccc1Nc1ncc(C(F)(F)F)c(N2CCC[C@](C)(O)C2)n1 (stereo partly drawn) | LRRK2 G2019S | binding, competition with immobilised ligand | 1 µM | remaining binding | 4% |
| C[C@H]1CC[C@H](n2c3cnccc3c3cnc(Nc4ccc5c(n4)CCN(C(=O)CO)C5)nc32)CC1 | LRRK2 | cell-free assay | 1 µM | remaining signal | 28% |
